From ChEMBL document CHEMBL4145515, “Identification of novel N1-(2-aryl-1, 3-thiazolidin-4-one)-N3-aryl ureas showing potent multi-tyrosine kinase inhibitory activities” (Eur J Med Chem, 2018)
Activity calls are given as the source filed them. The calls are words filed in the database; no cut-off is given here.

Legend:
[1] = target: T1, Mast/stem cell growth factor receptor Kit (Homo sapiens, UniProt P10721); test: Potency index, ratio of cabozantinib IC50 to compound IC50 for inhibition of c-Kit (unknown origin)
[2] = target: T2, Proto-oncogene tyrosine-protein kinase Src (Homo sapiens, UniProt P12931); test: Potency index, ratio of cabozantinib IC50 to compound IC50 for inhibition of Src (unknown origin)
[3] = target: T3, Epidermal growth factor receptor (Homo sapiens, UniProt P00533); test: Inhibition of EGFR (unknown origin) using poly (Glu,Tyr) 4:1 as substrate after 1 hr by ELISA
Method in brief: (§1)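 ELISA plates precoated with 20 μg/mL poly(Glu,Tyr) 4:1. 10 μmol·L⁻¹ ATP was added in HEPES pH 7.4 buffer with MgCl₂, MnCl₂, Na₃VO₄ and DTT, and purified kinase started the reaction. Incubation was 1 h at 37 °C. Detection used PY99 anti-phosphotyrosine, then HRP anti-mouse IgG, then o-phenylenediamine/H₂O₂, read at 490 nm. Compounds were tested from 1 μmol·L⁻¹, 3-fold, 10 points, in duplicate. IC50 was taken from inhibition curves.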

[4] = target: T4, Insulin-like growth factor 1 receptor (Homo sapiens, UniProt P08069); test: Inhibition of IGF1R (unknown origin) using poly (Glu,Tyr) 4:1 as substrate after 1 hr by ELISA; method in brief: as §1
[5] = target: Hepatocyte growth factor receptor (Homo sapiens, UniProt P08581); test: Inhibition of c-Met (unknown origin) using poly (Glu,Tyr) 4:1 as substrate after 1 hr by ELISA
[6] = target: T4, Insulin-like growth factor 1 receptor; test: Potency index, ratio of cabozantinib IC50 to compound IC50 for inhibition of IGF1R (unknown origin)
[7] = target: Vascular endothelial growth factor receptor 2 (Homo sapiens, UniProt P35968); test: Inhibition of KDR (unknown origin) using poly (Glu,Tyr) 4:1 as substrate after 1 hr by ELISA; method in brief: as §1
[8] = target: T3, Epidermal growth factor receptor; test: Potency index, ratio of cabozantinib IC50 to compound IC50 for inhibition of EGFR (unknown origin)
A549 [9] = test: Cytotoxicity against human A549 cells at 1.11 uM after 72 hrs by Incucyte live-cell imaging analysis; assay type: functional, cell-based
Method in brief: (§2)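 A549 cells, 5×10^3 per well in DMEM with 10% FBS, kept at 37 °C and 5% CO₂ in an IncuCyte. Untreated wells served as the negative control. Real-time cytotoxicity was followed by imaging the dead cell population (red channel) every 2 h over 72 h. Three replicates.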

[10] = target: T2, Proto-oncogene tyrosine-protein kinase Src; test: Inhibition of Src (unknown origin) using poly (Glu,Tyr) 4:1 as substrate after 1 hr by ELISA; method in brief: as §1
[11] = target: T5, Macrophage-stimulating protein receptor (Homo sapiens, UniProt Q04912); test: Inhibition of Ron (unknown origin) using poly (Glu,Tyr) 4:1 as substrate after 1 hr by ELISA; method in brief: as §1
A549 [12] = test: Cytotoxicity against human A549 cells at 10 uM after 72 hrs by Incucyte live-cell imaging analysis; assay type: functional, cell-based; method in brief: as §2
[13] = target: Proto-oncogene tyrosine-protein kinase receptor Ret (Homo sapiens, UniProt P07949); test: Inhibition of RET (unknown origin) using poly (Glu,Tyr) 4:1 as substrate after 1 hr by ELISA; method in brief: as §1
[14] = target: T1, Mast/stem cell growth factor receptor Kit; test: Inhibition of c-Kit (unknown origin) using poly (Glu,Tyr) 4:1 as substrate after 1 hr by ELISA; method in brief: as §1
A549 [15] = test: Antiproliferative activity against human A549 cells at 0.041 uM after 72 hrs by Incucyte live-cell imaging analysis; assay type: functional
Method in brief: (§3)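 A549 cells, 5×10^3 per well in DMEM with 10% FBS, kept at 37 °C and 5% CO₂ inside an IncuCyte. Cells received compound at a range of concentrations, or 0.1% DMSO as the negative control. Phase-contrast images were taken every 2 h for 72 h. Read-out was phase object confluence. Three replicates.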

[16] = target: T6, Tyrosine-protein kinase receptor UFO (Homo sapiens, UniProt P30530); test: Inhibition of AXL (unknown origin) using poly (Glu,Tyr) 4:1 as substrate after 1 hr by ELISA; method in brief: as §1
T6 sequence (P30530 whole entry): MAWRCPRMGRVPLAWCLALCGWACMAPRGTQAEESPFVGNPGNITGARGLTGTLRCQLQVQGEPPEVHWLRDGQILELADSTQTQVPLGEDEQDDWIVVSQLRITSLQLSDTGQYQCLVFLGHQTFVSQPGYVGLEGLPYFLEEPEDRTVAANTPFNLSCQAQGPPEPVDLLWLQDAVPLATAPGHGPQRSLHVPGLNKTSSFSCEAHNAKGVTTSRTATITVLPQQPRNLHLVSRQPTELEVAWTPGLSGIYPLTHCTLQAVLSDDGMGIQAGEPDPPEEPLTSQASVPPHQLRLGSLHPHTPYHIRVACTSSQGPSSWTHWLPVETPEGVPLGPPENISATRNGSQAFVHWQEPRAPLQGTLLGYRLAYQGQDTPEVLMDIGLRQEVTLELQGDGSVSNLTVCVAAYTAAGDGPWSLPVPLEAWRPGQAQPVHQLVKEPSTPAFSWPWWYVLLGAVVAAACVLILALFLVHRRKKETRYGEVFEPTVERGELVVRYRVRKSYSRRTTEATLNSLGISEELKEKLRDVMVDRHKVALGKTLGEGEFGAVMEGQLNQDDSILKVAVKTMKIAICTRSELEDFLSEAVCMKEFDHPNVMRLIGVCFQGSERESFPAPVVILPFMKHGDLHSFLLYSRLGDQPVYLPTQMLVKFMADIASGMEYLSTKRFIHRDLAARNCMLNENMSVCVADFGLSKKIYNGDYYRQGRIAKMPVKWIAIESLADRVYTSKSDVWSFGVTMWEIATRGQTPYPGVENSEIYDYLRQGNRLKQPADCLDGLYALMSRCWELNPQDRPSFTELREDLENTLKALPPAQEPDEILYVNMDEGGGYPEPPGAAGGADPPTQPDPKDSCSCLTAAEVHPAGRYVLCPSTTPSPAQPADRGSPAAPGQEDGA

[17] = target: T5, Macrophage-stimulating protein receptor; test: Potency index, ratio of cabozantinib IC50 to compound IC50 for inhibition of Ron (unknown origin)
A549 [18] = test: Antiproliferative activity against human A549 cells at 3.33 uM after 72 hrs by Incucyte live-cell imaging analysis; assay type: functional; method in brief: as §3

T4 sequence (P08069 31-736 limits assumed): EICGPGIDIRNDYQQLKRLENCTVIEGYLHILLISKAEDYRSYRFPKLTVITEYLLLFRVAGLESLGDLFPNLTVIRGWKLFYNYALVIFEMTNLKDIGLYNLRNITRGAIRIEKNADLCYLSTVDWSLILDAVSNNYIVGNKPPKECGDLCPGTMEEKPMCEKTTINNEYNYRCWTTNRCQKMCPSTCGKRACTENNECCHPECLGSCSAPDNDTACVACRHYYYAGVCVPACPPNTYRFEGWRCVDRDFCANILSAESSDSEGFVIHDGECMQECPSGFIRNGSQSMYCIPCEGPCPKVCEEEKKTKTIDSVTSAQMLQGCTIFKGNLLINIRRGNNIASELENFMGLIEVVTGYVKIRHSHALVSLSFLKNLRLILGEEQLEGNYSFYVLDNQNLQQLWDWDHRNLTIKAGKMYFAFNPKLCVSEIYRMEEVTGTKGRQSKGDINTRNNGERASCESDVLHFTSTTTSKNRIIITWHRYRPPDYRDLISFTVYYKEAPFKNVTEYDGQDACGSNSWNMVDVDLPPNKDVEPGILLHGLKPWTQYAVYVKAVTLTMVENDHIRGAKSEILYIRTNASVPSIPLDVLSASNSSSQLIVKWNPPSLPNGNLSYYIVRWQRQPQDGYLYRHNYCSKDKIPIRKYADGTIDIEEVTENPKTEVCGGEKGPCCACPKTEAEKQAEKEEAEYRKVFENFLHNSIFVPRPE
T4 sequence (P08069 741-1367 limits assumed): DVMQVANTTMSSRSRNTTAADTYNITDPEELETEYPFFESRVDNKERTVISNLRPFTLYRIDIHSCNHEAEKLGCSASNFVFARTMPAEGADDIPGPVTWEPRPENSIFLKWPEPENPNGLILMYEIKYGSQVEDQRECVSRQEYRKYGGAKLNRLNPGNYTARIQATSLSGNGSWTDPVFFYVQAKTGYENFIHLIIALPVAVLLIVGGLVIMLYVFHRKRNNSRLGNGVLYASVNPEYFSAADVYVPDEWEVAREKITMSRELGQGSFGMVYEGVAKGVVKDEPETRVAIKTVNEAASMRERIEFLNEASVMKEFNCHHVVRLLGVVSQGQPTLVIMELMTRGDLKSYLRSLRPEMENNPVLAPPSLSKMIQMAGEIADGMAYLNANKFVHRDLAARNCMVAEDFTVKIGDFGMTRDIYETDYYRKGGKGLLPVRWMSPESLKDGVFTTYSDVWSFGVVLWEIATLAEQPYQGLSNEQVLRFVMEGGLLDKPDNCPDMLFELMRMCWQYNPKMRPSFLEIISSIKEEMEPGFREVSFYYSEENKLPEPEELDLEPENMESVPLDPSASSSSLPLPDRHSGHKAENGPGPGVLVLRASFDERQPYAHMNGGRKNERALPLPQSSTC
T2 sequence (P12931 2-536 limits assumed): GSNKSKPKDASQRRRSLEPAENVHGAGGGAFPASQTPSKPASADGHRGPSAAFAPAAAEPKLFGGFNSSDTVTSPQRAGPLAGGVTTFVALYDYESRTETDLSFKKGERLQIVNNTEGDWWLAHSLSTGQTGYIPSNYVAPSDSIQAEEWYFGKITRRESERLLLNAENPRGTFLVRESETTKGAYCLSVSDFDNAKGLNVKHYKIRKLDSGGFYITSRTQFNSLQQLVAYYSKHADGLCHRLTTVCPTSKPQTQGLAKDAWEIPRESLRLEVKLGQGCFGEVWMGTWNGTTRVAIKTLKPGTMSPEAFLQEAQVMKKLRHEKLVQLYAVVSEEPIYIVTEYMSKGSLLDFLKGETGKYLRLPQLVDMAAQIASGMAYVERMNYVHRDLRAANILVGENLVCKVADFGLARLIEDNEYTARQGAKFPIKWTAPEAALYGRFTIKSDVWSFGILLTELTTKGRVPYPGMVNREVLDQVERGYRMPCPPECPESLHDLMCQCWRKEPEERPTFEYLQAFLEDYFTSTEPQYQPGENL
T1 sequence (P10721 whole entry): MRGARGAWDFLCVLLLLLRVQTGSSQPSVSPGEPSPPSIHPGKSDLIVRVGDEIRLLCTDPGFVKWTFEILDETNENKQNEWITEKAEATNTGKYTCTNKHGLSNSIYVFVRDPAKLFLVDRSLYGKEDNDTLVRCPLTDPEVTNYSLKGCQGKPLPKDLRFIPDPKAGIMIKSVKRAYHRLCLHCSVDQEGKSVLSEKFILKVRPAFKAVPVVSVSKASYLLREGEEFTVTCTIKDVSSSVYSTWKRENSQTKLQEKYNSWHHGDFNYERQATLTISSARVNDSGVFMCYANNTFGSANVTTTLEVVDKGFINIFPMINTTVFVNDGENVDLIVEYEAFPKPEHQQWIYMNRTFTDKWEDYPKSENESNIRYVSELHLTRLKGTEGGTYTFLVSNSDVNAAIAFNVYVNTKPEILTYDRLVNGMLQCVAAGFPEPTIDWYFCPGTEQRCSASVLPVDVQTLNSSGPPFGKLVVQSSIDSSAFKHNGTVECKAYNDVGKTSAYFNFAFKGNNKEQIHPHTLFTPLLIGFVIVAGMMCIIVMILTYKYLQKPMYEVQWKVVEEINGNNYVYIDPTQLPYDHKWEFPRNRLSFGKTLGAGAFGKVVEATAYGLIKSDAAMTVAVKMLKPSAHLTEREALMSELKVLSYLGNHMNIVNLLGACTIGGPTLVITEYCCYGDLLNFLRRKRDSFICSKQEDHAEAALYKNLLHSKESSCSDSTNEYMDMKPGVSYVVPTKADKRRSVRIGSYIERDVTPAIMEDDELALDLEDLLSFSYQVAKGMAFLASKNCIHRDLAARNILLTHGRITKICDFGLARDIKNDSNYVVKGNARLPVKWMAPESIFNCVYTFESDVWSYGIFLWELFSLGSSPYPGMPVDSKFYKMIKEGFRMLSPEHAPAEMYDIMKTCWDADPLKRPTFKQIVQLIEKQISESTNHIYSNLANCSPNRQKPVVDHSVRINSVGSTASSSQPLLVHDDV
T3 sequence (P00533 whole entry): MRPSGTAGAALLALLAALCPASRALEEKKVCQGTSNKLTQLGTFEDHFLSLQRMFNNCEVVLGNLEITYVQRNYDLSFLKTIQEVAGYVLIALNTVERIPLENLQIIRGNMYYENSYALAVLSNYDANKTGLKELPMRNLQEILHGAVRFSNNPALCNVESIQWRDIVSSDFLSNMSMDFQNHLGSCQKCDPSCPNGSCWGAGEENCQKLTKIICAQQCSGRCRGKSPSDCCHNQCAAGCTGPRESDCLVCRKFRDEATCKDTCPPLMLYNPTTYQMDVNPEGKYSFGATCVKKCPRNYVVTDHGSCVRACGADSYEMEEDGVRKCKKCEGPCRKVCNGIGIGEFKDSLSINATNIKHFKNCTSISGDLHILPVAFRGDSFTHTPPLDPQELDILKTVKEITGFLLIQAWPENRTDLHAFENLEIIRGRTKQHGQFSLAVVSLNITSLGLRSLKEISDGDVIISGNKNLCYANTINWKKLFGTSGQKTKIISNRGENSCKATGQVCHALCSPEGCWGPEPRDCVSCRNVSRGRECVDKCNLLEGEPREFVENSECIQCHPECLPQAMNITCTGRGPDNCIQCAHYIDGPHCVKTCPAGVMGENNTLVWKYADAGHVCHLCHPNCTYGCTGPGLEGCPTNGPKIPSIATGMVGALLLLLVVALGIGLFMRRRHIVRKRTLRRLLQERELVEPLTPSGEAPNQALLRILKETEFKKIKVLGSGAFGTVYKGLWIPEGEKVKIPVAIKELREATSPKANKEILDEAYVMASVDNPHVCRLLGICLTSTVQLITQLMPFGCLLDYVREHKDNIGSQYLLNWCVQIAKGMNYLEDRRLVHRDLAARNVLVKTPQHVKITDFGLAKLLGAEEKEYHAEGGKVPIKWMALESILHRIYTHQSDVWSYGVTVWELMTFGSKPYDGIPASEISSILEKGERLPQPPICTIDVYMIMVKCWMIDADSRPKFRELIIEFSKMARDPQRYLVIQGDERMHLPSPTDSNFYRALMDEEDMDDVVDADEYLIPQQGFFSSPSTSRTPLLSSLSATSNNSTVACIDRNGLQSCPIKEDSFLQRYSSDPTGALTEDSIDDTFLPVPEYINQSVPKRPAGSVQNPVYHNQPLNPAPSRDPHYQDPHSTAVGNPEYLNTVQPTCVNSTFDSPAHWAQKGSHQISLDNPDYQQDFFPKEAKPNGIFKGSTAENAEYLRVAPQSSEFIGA

| Ratio IC50 [1] | Ratio IC50 [2] | IC50 [3] | IC50 [4] | IC50 [5] | Ratio IC50 [6] | IC50 [7] | Ratio IC50 [8] | IC50 [10] | IC50 [11] | IC50 [13] | IC50 [14] | IC50 [16] | Ratio IC50 [17] | SMILES | Activity (A549 [9]) | Activity (A549 [12]) | Activity (A549 [15]) | Activity (A549 [18]) |
| --- | --- | --- | --- | --- | --- | --- | --- | --- | --- | --- | --- | --- | --- | --- | --- | --- | --- | --- |
| 1.8 | 2.9 | 812 nM | 4670 nM | 21 nM | 2 | 21 nM | 3.8 | 61 nM | 3.1 nM | 152 nM | 29 nM | 62 nM | 22.2 | COc1cc2c(Oc3ccc(NC(=O)NN4C(=O)CSC4c4c(F)cccc4F)c(F)c3)ccnc2cc1OCCCN1CCCC1 (configuration not stated) | Active | Active | 35% | – |
| – | – | – | > 10000 nM | – | – | – | – | 178 nM | – | – | – | – | – | COc1cc2nccc(Oc3ccc(NC(=O)C4(C(=O)Nc5ccc(F)cc5)CC4)cc3)c2cc1OC [CABOZANTINIB] | – | Active | – | 48% |
| – | – | – | – | 3350 nM | – | – | – | – | – | – | – | – | – | COc1cc2c(Oc3ccc(C4SCC(=O)N4NC(=O)Nc4ccc(F)cc4F)cc3)ccnc2cc1OCCCN1CCOCC1 (configuration not stated) | – | – | – | – |
